Screening data: PubChem, Broad Institute
ERAP1 HTS inh – ERAP1 (human) enzyme inhibition. actives 0.15% (n = 340,000). recombinant ERAP1, Leu-AMC fluorescence, 60 min. Q9NZ08. inhibition, % at 10.7 µM;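 active = mean replicate inhibition of at least 30%, or all replicates individually reaching that 30% level; inactive = mean below 30% and not every replicate reaching it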;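 also: 0% = neutral control wells and 100% = L-leucinethiol positive control wells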
E-sel inducer – E-selectin induction on HUVECs; activation, % at 7.58 µM; AID 686992; P16581; HUVEC E-selectin immunofluorescence imaging; normalized: neutral wells 0, TNF-alpha wells 100; actives 0.37% (n = 260,000);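 active = mean E-selectin-positive cell signal at least 10% of the positive control, reached in at least 60% of replicates, without over 20% cell loss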
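System: HUVEC / Compound: single concentration / Signal: immunofluorescence imaging / Read-out: percent E-selectin-positive cells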
miR-122 sensor – miR-122 inhibition in Huh7 cells. Huh7 miR-122 Renilla luciferase sensor, 48 h; neutral wells = 0, positive control = 100. activation (reporter increase), % at 12.5 µM. actives 0.3% (n = 340,000);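 active = mean replicate activation score at least 90 and every replicate individually at or above 90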;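 also: higher luciferase means less miR-122 activity so hits act as miR-122 inhibitors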
GSIS activator – primary screen for activators of insulin secretion dependent on glucose, INS-1E cells, GLuc reporter luminescence | INS-1E GLuc reporter insulin secretion, 2-3 h | activation, % at 16.6 µM | actives 0.61% (n = 370,000);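 active = lowest replicate activation of at least 40%, so every replicate reaches that level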;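 also: 0% = median of neutral control wells and 100% = median of IBMX positive control wells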
CFTR F508del cor – correctors of CFTR F508del function in bronchial epithelial cells; activity (quench increase), % at 7.58 µM; actives 0.36% (n = 350,000); CFBE cells, YFP halide quenching; stimulated with forskolin plus potentiator P3; % fluorescence drop versus neutral controls;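 active = mean added fluorescence quench of at least 8% versus neutral control, with both replicates also reaching 8%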;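 also: cells transiently co-express mutant CFTR-F508del with the halide-sensitive YFP; corrector assay measuring rescue of mutant channel to the surface after 24 h compound exposure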
DENV2 CPE rescue – protects cells from dengue virus 2 cytopathic effect. DENV2-infected cells, cytopathic effect rescue, plate reader. actives 1.7% (n = 350,000). CPE inhibition, % at 9.99 µM; in the data active = CPE inhibition above about 20%, passing the limit was not always enough; tested in BHK-21 cells;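 also: 0% = median of neutral control wells and 100% = median of positive control wells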
Numbers without * were called inactive; u = inconclusive; x = no result given; [ ] = another dose, or the depositor's remark. Rows were chosen to be rich in hits. Some 2.6% of all compounds tested hit in one or more screens of this group.

SMILES | ERAP1 HTS inh | E-sel inducer | miR-122 sensor | GSIS activator | CFTR F508del cor | DENV2 CPE rescue
CCOC(=O)c1cccc(-c2ccc(C=O)o2)c1 | 1 | -3 | -1 | 49* | x | 6
C[C@@H]1CN([C@H](C)CO)C(=O)c2cccc(NC(=O)Nc3ccc4c(c3)OCO4)c2O[C@@H]1CN(C)C(=O)Nc1ccccc1 | x | 0 | 28[16.7 µM] | -1 | 0 | 11
C[C@@H]1CN([C@H](C)CO)C(=O)c2cccc(NC(=O)Nc3ccc(F)cc3)c2O[C@@H]1CN(C)Cc1ccc(C(=O)Nc2ccccc2N)cc1 | -1 | 38 | x | 7 | -1 | 3
C[C@H](O)C#Cc1ccc([C@H]2[C@@H](CO)N3CCCCN(CC4CC4)C[C@H]23)cc1 | 1 | 0 | 23[16.7 µM] | -13 | -1 | 23*
CC(C)c1cn(CC[C@H]2CC[C@@H](NC(=O)C3CCOCC3)[C@H](CO)O2)nn1 | 0 | -2 | x | -14 | -3 | 2
O=C(C[C@H]1CC[C@@H](NC(=O)c2ccccc2)[C@H](CO)O1)NCc1ccncn1 | 3 | 0 | x | 11 | -1 | -3
COc1cc(CNCCc2ccccc2)cc(Cl)c1OCc1ccccc1 | -6 | x | 1 | 122* | -13 | -16
C[C@@H]1CCCCO[C@@H](CN(C)Cc2ccc(C(F)(F)F)cc2)[C@H](C)CN([C@@H](C)CO)C(=O)c2cc(NC(=O)Nc3ccc4c(c3)OCO4)ccc2O1 | -3 | 0 | -4[16.7 µM] | 16 | -3 | u
COc1ccc(S(=O)(=O)N(C)C[C@H]2Oc3ccc(NC(=O)C4CCCCC4)cc3CC(=O)N([C@H](C)CO)C[C@H]2C)cc1 | -1 | 5 | -11[16.7 µM] | 5 | 2 | 22*
COC(=O)[C@]12CCCCC=C1N(Cc1cccc3ccccc13)C(=O)[C@H](CC(=O)N1CCSCC1)C2 | 0 | 0 | x | 4 | 4 | 32*
Cc1ccc(NS(=O)(=O)c2ccc(C(=O)NCc3ccncc3)cc2)cc1 | 0 | 0 | 6 | -20 | -3 | -4
Cc1ccc2ncccc2c1N | -1 | 8 | -4 | -19 | -2 | -2
CC(=O)/C(C#N)=C1\NC(=O)C(Cc2ccccc2C)S1 (stereo unspecified) | x | x | 13 | -13 | 11* | u
COc1ccc(C(=O)Nc2ccc3c(c2)OC[C@@H](C)NC[C@@H](C)[C@H](OC)CN(C)C3=O)cc1 | -3 | 0 | 25[16.7 µM] | -2 | -1 | 7
COCCNC(=O)C[C@@H]1C[C@H]2c3cc(N(C)C)ccc3O[C@H]2[C@@H](CO)O1 | -2 | 0 | 4[16.7 µM] | 12 | 0 | 0
CN(C)CCCNC(=O)C[C@@H]1CC[C@@H]2[C@H](COc3ccc(NC(=O)C4CCC4)cc3C(=O)N2C)O1 | -3 | 0 | 17[16.7 µM] | 10 | 0 | 0
COc1ccc(-c2ccc(C3[C@@H]4CN(S(=O)(=O)c5cccc(C)c5)C[C@H]3N4)cc2)cc1 (stereo partly specified) | 0 | 0 | x | -3 | 3 | -5
C[C@H]1CN=C(N(C)C)N1CC1CCCC1 | -4 | 0 | 3 | 54* | -1 | -8
CC1=[N+](C)c2c(ccc3cccnc23)C1(C)C | -2 | 196* | x | -67 | -10 | 2
CCCc1cn([C@H]2C[C@@H]3O[C@H](CO)CC[C@@H]3O[C@@H]2CCc2ccc(-c3ccccc3C#N)cc2)nn1 | 0 | x | x | x | 2 | 28*
CN1C(C(=O)NCCc2cccs2)CC2Cn3c(nc4cc(Cl)c(Cl)cc43)C21 (stereo unspecified) | -2 | 0 | -7 | -13 | 1 | 80*
COc1ccc(NS(=O)(=O)c2cc(NC(=O)Cc3c(F)cccc3Cl)ccc2OC)cc1 | 0 | 0 | u | -26 | 19* | 10
CCOC(=O)[C@]12CCC=C1N(Cc1cccc3ccccc13)C(=O)[C@H](CC(=O)N1CCCC1)C2 | 0 | x | x | -19 | -2 | 37*
O=C(C[C@@H]1CC[C@H]2[C@@H](COC[C@H](O)CN2CCc2ccccc2)O1)NCc1ccc(Oc2ccccc2)cc1 | 0 | 0 | -13[16.7 µM] | -9 | 0 | 24*
C[C@@H]1CCCCO[C@@H](CN(C)C(=O)Nc2ccc3c(c2)OCO3)[C@@H](C)CN([C@@H](C)CO)C(=O)c2cc(NC(=O)C3CCCCC3)ccc2O1 | 3 | 0 | 15[16.7 µM] | -12 | 1 | 2
